Data on five compounds can be found in ChEMBL document CHEMBL1122046, “Quaternary heterocyclylamino beta-lactams: a generic alternative to the classical acylamino side chain” (1982).

Converted amounts (≈) assume the structure as drawn.

Common to all, as to type: functional
Experiment [1] has as its system Pseudomonas aeruginosa. Description: Minimum inhibitory concentration against aerobic organism Pseudomonas aeruginosa strain 2835. The method in brief:
(§1)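 Agar-dilution MIC in µg/mL against aerobic bacterial strains on tryptocase soy agar, with inoculum applied as spots. Most series used 10^5 cfu per spot, and a later series used 10^4 cfu per spot. In some tables, footnoted strains were instead tested on Mueller-Hinton or nutrient agar. β-Lactamase-producing strains are flagged.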

Experiment [2] has as its system Streptococcus pyogenes. Briefly: Minimum inhibitory concentration against aerobic organism Streptococcus pyogenes strain 3124. The method in brief:
as §1

The subject of experiment [3] is Proteus mirabilis. Briefly: Minimum inhibitory concentration against aerobic organism Proteus mirabilis strain 2830. The essentials:
as §1

Experiment [4] concerns Enterococcus faecalis. Briefly: Minimum inhibitory concentration against aerobic organism Streptococcus faecalis strain 2864. The essentials:
as §1

The subject of experiment [5] is Shigella. Description: Minimum inhibitory concentration against aerobic organism Shigella species strain 2880. The essentials:
as §1

For experiment [6], the system named is Staphylococcus aureus. Briefly: Minimum inhibitory concentration against aerobic organism Staphylococcus aureus strain 2868. Particulars: Staphylococcus aureus; read-out: MIC. The method in brief: as §1
Experiment [7] has as its system Proteus vulgaris. Briefly: Minimum inhibitory concentration against aerobic organism Proteus vulgaris strain 2829. The essentials:
as §1

Experiment [8] relates to Escherichia coli. Description: MIC against aerobic organism Escherichia coli strain 2891. The essentials:
as §1

Experiment [9] deals with Serratia marcescens. Briefly: Minimum inhibitory concentration against aerobic organism Serratia marcescens strain 2852. The method in brief:
as §1

Experiment [10] has as its system Klebsiella pneumoniae. Description: Minimum inhibitory concentration against aerobic organism Klebsiella pneumoniae strain 2882. The method in brief:
as §1

The nature of experiment [11]: Minimum inhibitory concentration against aerobic organism Salmonella schottmuelleri strain 2837. The essentials:
as §1

The subject of experiment [12] is Klebsiella aerogenes. Briefly: Minimum inhibitory concentration against aerobic organism Enterobacter aerogenes strain 2906. The method in brief:
as §1

The test system of experiment [13] is Morganella morganii. Briefly: Minimum inhibitory concentration against aerobic organism Morganella morganii strain 2833. The essentials:
as §1

Experiment [14] relates to Enterobacter cloacae. Briefly: Minimum inhibitory concentration against aerobic organism Enterobacter cloacae strain 2646. The essentials: as §1
The mark [15] stands for this setting: Streptococcus pyogenes, read-out: MIC.
The mark [16] stands for this setting: Proteus mirabilis, read-out: MIC.
Where [17] appears, read: Proteus vulgaris, read-out: MIC.
Setting [18] is: Escherichia coli, read-out: MIC.
Setting [19] is: Serratia marcescens, read-out: MIC.
[20] abbreviates: Klebsiella pneumoniae, read-out: MIC.
Setting [21] is: Klebsiella aerogenes, read-out: MIC.
Setting [22] is: Morganella morganii, read-out: MIC.
[23] abbreviates: Enterobacter cloacae, read-out: MIC.

Consider `Cn1nnnc1SCC1=C(C(=O)[O-])N2C(=O)[C@@H](Nc3cc[n+](C)cc3)[C@H]2SC1` (stereo in doubt; 15b), for which the MIC in experiment [1] is above 128 µg/mL; in experiment [2], 32 µg/mL (≈ 76.3 µM); in experiment [3], above 128 µg/mL; in experiment [4] it was above 128 µg/mL; in [5], above 128 µg/mL; in experiment [6], above 128 µg/mL. For the same compound, the MIC in experiment [7] is 4 µg/mL (≈ 9.54 µM); in [8], above 128 µg/mL; in experiment [9] it was 64 µg/mL (≈ 153 µM); in [10], 64 µg/mL (≈ 153 µM); in experiment [11], above 128 µg/mL; in experiment [12], 16 µg/mL (≈ 38.1 µM). Besides, the MIC in [13] and in experiment [14] was above 128 µg/mL each time.

For `Cn1nnnc1SCC1=C(C(=O)[O-])N2C(=O)[C@@H](Nc3cc[n+](COCC(Cl)(Cl)Cl)cc3)[C@H]2SC1`, the MIC in experiment [1] is above 128 µg/mL; in [2] (setting [15]), below 0.06 µg/mL; in experiment [3] (setting [16]), 64 µg/mL (≈ 113 µM); in experiment [4], above 128 µg/mL; in [5] (Shigella, read-out: MIC), below 0.06 µg/mL; in experiment [6], 2 µg/mL (≈ 3.53 µM). For the same compound, the MIC was below 0.06 µg/mL in [7] (setting [17]); below 0.06 µg/mL in experiment [8] (setting [18]); 64 µg/mL (≈ 113 µM) in [9] (setting [19]); 0.125 µg/mL (≈ 0.221 µM) in [10] (setting [20]); below 0.06 µg/mL in experiment [11] (Salmonella, read-out: MIC); 8 µg/mL (≈ 14.1 µM) in experiment [12] (setting [21]). Besides, the MIC worked out at 32 µg/mL (≈ 56.4 µM) in experiment [13] (setting [22]) and 0.125 µg/mL (≈ 0.221 µM) in [14] (setting [23]).

Take `COc1ccc(C[n+]2ccc(N[C@@H]3C(=O)N4C(C(=O)[O-])=C(CSc5nnnn5C)CS[C@H]34)cc2)cc1OC`: the MIC was above 64 µg/mL in [1]; 0.125 µg/mL (≈ 0.225 µM) in experiment [2] (setting [15]); above 64 µg/mL in [3] (setting [16]); above 64 µg/mL in [4]; 0.25 µg/mL (≈ 0.45 µM) in experiment [5] (Shigella, read-out: MIC); 8 µg/mL (≈ 14.4 µM) in [6]. Also, the MIC in [7] (setting [17]) worked out at 0.25 µg/mL (≈ 0.45 µM); in experiment [8] (setting [18]), 0.5 µg/mL (≈ 0.9 µM); in experiment [9] (setting [19]), 64 µg/mL (≈ 115 µM); in [10] (setting [20]), 0.5 µg/mL (≈ 0.9 µM); in experiment [11] (Salmonella, read-out: MIC), 0.5 µg/mL (≈ 0.9 µM); in [12] (setting [21]), 8 µg/mL (≈ 14.4 µM). The MIC in [13] (setting [22]) amounted to 32 µg/mL (≈ 57.6 µM); in experiment [14] (setting [23]) it was 64 µg/mL (≈ 115 µM).

`Cc1c[n+](C)ccc1N[C@@H]1C(=O)N2C(C(=O)[O-])=C(CSc3nnnn3C)CS[C@H]12`: the MIC was above 128 µg/mL in experiment [1]; 32 µg/mL (≈ 73.8 µM) in experiment [2] (setting [15]); 16 µg/mL (≈ 36.9 µM) in [3] (setting [16]); above 128 µg/mL in experiment [4]; 16 µg/mL (≈ 36.9 µM) in experiment [5] (Shigella, read-out: MIC); above 128 µg/mL in experiment [6]. For the same compound, the MIC in [7] (setting [17]) was 1 µg/mL (≈ 2.31 µM); in experiment [8] (setting [18]), 8 µg/mL (≈ 18.5 µM); in experiment [9] (setting [19]), above 128 µg/mL; in experiment [10] (setting [20]), 16 µg/mL (≈ 36.9 µM); in experiment [11] (Salmonella, read-out: MIC), 128 µg/mL (≈ 295 µM); in experiment [12] (setting [21]) it was 8 µg/mL (≈ 18.5 µM). For the same compound, the MIC in experiment [13] (setting [22]) and in [14] (setting [23]) was 16 µg/mL (≈ 36.9 µM) in each case.

Take `Cn1nnnc1SCC1=C(C(=O)[O-])N2C(=O)[C@@H](Nc3cc[n+](COCC(F)(F)F)cc3)[C@H]2SC1`: the MIC was above 128 µg/mL in experiment [1]; below 0.06 µg/mL in experiment [2] (setting [15]); above 128 µg/mL in experiment [3] (setting [16]); above 128 µg/mL in experiment [4]; below 0.06 µg/mL in experiment [5] (Shigella, read-out: MIC); 4 µg/mL (≈ 7.73 µM) in experiment [6]. Also, the MIC in experiment [7] (setting [17]) is 4 µg/mL (≈ 7.73 µM); in experiment [8] (setting [18]), below 0.06 µg/mL; in experiment [9] (setting [19]) it was 128 µg/mL (≈ 247 µM); in experiment [10] (setting [20]), 1 µg/mL (≈ 1.93 µM); in experiment [11] (Salmonella, read-out: MIC) it was below 0.06 µg/mL; in experiment [12] (setting [21]), 4 µg/mL (≈ 7.73 µM). Besides, the MIC in experiment [13] (setting [22]) was above 128 µg/mL; in [14] (setting [23]), below 0.06 µg/mL.

For orientation: MIC means the lowest concentration that inhibits growth of the organism.
